In brackets after ≈: the same amount, converted by molar mass.
Legend:
Staphylococcus aureus = assay: Minimum inhibitory concentration required against Gram-positive Staphylococcus aureus; assay type: functional
Enterococcus faecalis = assay: Minimum inhibitory concentration required against Gram-positive Enterococcus faecalis; assay type: functional
[1] = target: DNA gyrase (Escherichia coli) (UniProt P0AES6+P0AES4); assay: Concentration required to inhibit in vitro DNA gyrase activity isolated from Escherichia coli; assay type: protein-complex assay
In short: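 DNA gyrase isolated and purified from E. coli H560. The end point is the lowest drug concentration […] that gives detectable cleavage of relaxed bacterial Col E1 plasmid DNA. Cleavage is read by agarose gel electrophoresis with ethidium bromide staining.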

Streptococcus pyogenes = assay: Minimum inhibitory concentration required against Gram-positive Streptococcus pyogenes; assay type: functional
Escherichia coli [2] = assay: Minimum inhibitory concentration required against Gram-negative Escherichia coli WT; assay type: functional
In short: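 Standard microtitration MIC determination against wild-type E. coli strain MC4100.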

Escherichia coli [3] = assay: Minimum inhibitory concentration required against Gram-negative Escherichia coli LKY; assay type: functional
In short: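 Standard microtitration MIC determination against E. coli LKY, a cell-wall-deficient, semi-permeable strain.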

Escherichia coli [4] = assay: Minimum inhibitory concentration required against Gram-negative Escherichia coli TLC; assay type: functional

Compound | MIC (Staphylococcus aureus) | MIC (Enterococcus faecalis) | Activity [1] | MIC (Streptococcus pyogenes) | MIC (Escherichia coli [2]) | MIC (Escherichia coli [3]) | MIC (Escherichia coli [4])
O=C(O)c1cn(C2CC2)c2cc(N3CCNCC3)c(F)cc2c1=O [CIPROFLOXACIN] | 4 µg/mL (≈ 12.1 µM) | 0.4 µg/mL (≈ 1.21 µM) | 0.4 µM | 2 µg/mL (≈ 6.04 µM) |  |  | 
O=c1[nH]c2cc(N3CCCC3)c(F)cc2c(=O)n1O | 8 µg/mL (≈ 30.2 µM) |  | > 100 µM | 32 µg/mL (≈ 121 µM) | 64 µg/mL (≈ 241 µM) | 32 µg/mL (≈ 121 µM) | 16 µg/mL (≈ 60.3 µM)
N[C@H]1CCN(c2c(F)cc3c(=O)n(O)c(=O)n(C4CC4)c3c2Cl)C1 | 16 µg/mL (≈ 45.1 µM) | 32 µg/mL (≈ 90.2 µM) | 1 µM | 4 µg/mL (≈ 11.3 µM) | 2 µg/mL (≈ 5.64 µM) | 0.5 µg/mL (≈ 1.41 µM) | 1 µg/mL (≈ 2.82 µM)
C[C@H](N)[C@@H]1CCN(c2cc3c(cc2F)c(=O)n(O)c(=O)n3C2CC2)C1 | 1 µg/mL (≈ 2.87 µM) | 4 µg/mL (≈ 11.5 µM) | 6.4 µM | 0.5 µg/mL (≈ 1.44 µM) | 8 µg/mL (≈ 23 µM) | 0.12 µg/mL (≈ 0.344 µM) | 0.12 µg/mL (≈ 0.344 µM)
O=c1c2cc(F)c(N3CCCC3)cc2n(C2CC2)c(=O)n1O | 1 µg/mL (≈ 3.28 µM) |  | 7 µM | 16 µg/mL (≈ 52.4 µM) | 8 µg/mL (≈ 26.2 µM) | 0.1 µg/mL (≈ 0.328 µM) | 0.13 µg/mL (≈ 0.426 µM)
NCC1CCN(c2cc3c(cc2F)c(=O)n(O)c(=O)n3C2CC2)C1 (configuration not stated) | 16 µg/mL (≈ 47.9 µM) |  |  | 2 µg/mL (≈ 5.98 µM) | 8 µg/mL (≈ 23.9 µM) | 1 µg/mL (≈ 2.99 µM) | 1 µg/mL (≈ 2.99 µM)
N[C@H]1CCN(c2cc3c(cc2F)c(=O)n(O)c(=O)n3C2CC2)C1 | 32 µg/mL (≈ 99.9 µM) |  | 2 µM | 4 µg/mL (≈ 12.5 µM) | 1 µg/mL (≈ 3.12 µM) | 0.3 µg/mL (≈ 0.937 µM) | 0.25 µg/mL (≈ 0.78 µM)
O=c1c2cc(F)c(N3CCCC3)cc2n(Cc2ccccc2)c(=O)n1O | 16 µg/mL (≈ 45 µM) | > 64 µg/mL | > 100 µM | 32 µg/mL (≈ 90 µM) | > 64 µg/mL | 32 µg/mL (≈ 90 µM) | 16 µg/mL (≈ 45 µM)
CN[C@@H](C)[C@@H]1CCN(c2cc3c(cc2F)c(=O)n(O)c(=O)n3C2CC2)C1 | 16 µg/mL (≈ 44.1 µM) | 16 µg/mL (≈ 44.1 µM) | 6.2 µM | 2 µg/mL (≈ 5.52 µM) | 32 µg/mL (≈ 88.3 µM) | 4 µg/mL (≈ 11 µM) | 2 µg/mL (≈ 5.52 µM)
CC(C)(N)[C@@H]1CCN(c2cc3c(cc2F)c(=O)n(O)c(=O)n3C2CC2)C1 | 16 µg/mL (≈ 44.1 µM) | 16 µg/mL (≈ 44.1 µM) | 2.2 µM | 32 µg/mL (≈ 88.3 µM) | 8 µg/mL (≈ 22.1 µM) | 2 µg/mL (≈ 5.52 µM) | 0.5 µg/mL (≈ 1.38 µM)
NC1CN(c2cc3c(cc2F)c(=O)n(O)c(=O)n3C2CC2)C1 | > 64 µg/mL |  | 18 µM | > 64 µg/mL | 16 µg/mL (≈ 52.2 µM) | 0.25 µg/mL (≈ 0.816 µM) | 0.5 µg/mL (≈ 1.63 µM)
O=c1c2cc(F)c(N3CCCC3)cc2n(CC2CC2)c(=O)n1O | 8 µg/mL (≈ 25.1 µM) | 64 µg/mL (≈ 200 µM) | 13 µM | 8 µg/mL (≈ 25.1 µM) | 32 µg/mL (≈ 100 µM) | 0.5 µg/mL (≈ 1.57 µM) | 0.5 µg/mL (≈ 1.57 µM)
O=c1c2cc(F)c(N3CCCC3)cc2n(-c2ccc(F)cc2F)c(=O)n1O | 64 µg/mL (≈ 170 µM) | 64 µg/mL (≈ 170 µM) | > 100 µM | 32 µg/mL (≈ 84.8 µM) | > 64 µg/mL | 32 µg/mL (≈ 84.8 µM) | 32 µg/mL (≈ 84.8 µM)
N[C@@H]1[C@H]2CN(c3cc4c(cc3F)c(=O)n(O)c(=O)n4C3CC3)C[C@@H]12 | 4 µg/mL (≈ 12 µM) | 4 µg/mL (≈ 12 µM) | 0.7 µM | 2 µg/mL (≈ 6.02 µM) | 1 µg/mL (≈ 3.01 µM) | 0.25 µg/mL (≈ 0.752 µM) | 0.25 µg/mL (≈ 0.752 µM)
O=c1c2cc(F)c(-n3ccnc3)cc2n(C2CC2)c(=O)n1O | 64 µg/mL (≈ 212 µM) | 64 µg/mL (≈ 212 µM) | 0.4 µM | 64 µg/mL (≈ 212 µM) | > 64 µg/mL | 8 µg/mL (≈ 26.5 µM) | 2 µg/mL (≈ 6.62 µM)
N[C@H]1CCN(c2c(F)cc3c(=O)n(O)c(=O)n(C4CC4)c3c2F)C1 | 32 µg/mL (≈ 94.6 µM) | 16 µg/mL (≈ 47.3 µM) | 0.28 µM | 16 µg/mL (≈ 47.3 µM) | 8 µg/mL (≈ 23.6 µM) | 2 µg/mL (≈ 5.91 µM) | 1 µg/mL (≈ 2.96 µM)
CCn1c(=O)n(O)c(=O)c2cc(F)c(N3CCCC3)cc21 | 32 µg/mL (≈ 109 µM) |  | > 100 µM | 32 µg/mL (≈ 109 µM) | > 64 µg/mL | 2 µg/mL (≈ 6.82 µM) | 1 µg/mL (≈ 3.41 µM)
CN1CC2CN(c3cc4c(cc3F)c(=O)n(O)c(=O)n4C3CC3)CC2C1 (configuration not stated) | 32 µg/mL (≈ 88.8 µM) | 32 µg/mL (≈ 88.8 µM) | 7.8 µM | 32 µg/mL (≈ 88.8 µM) | 4 µg/mL (≈ 11.1 µM) | 2 µg/mL (≈ 5.55 µM) | 1 µg/mL (≈ 2.77 µM)
O=c1c2cc(F)c(N3C[C@@H]4CCCN[C@@H]4C3)cc2n(C2CC2)c(=O)n1O | 32 µg/mL (≈ 88.8 µM) | 64 µg/mL (≈ 178 µM) | 5 µM | 32 µg/mL (≈ 88.8 µM) | 8 µg/mL (≈ 22.2 µM) | 2 µg/mL (≈ 5.55 µM) | 1 µg/mL (≈ 2.77 µM)
O=c1c2cc(F)c(N3CCC(CNCC(F)(F)F)C3)cc2n(C2CC2)c(=O)n1O (configuration not stated) | 4 µg/mL (≈ 9.61 µM) | 16 µg/mL (≈ 38.4 µM) | 8 µM | 16 µg/mL (≈ 38.4 µM) | > 64 µg/mL | 1 µg/mL (≈ 2.4 µM) | 0.5 µg/mL (≈ 1.2 µM)
Cn1c(=O)n(O)c(=O)c2cc(F)c(N3CCCC3)cc21 | > 64 µg/mL | > 64 µg/mL | > 100 µM | > 64 µg/mL | 32 µg/mL (≈ 115 µM) | 16 µg/mL (≈ 57.3 µM) | 8 µg/mL (≈ 28.6 µM)

— ChEMBL document CHEMBL1137174, “Synthesis and structural-activity relationships of 3-hydroxyquinazoline-2,4-dione antibacterial agents” (2004)
